Screening data as filed in PubChem.
HTRA1 inhibitor: HTRA1 serine protease inhibitors, primary screen, biochemical, fluorescence polarization, HTS | Q92743 | recombinant HTRA1, FP-rhodamine activity-based probe | inhibition, % at 5.96 µM | 340,000 tested, 0.5% active | AID 504803, 2011; in the data active = inhibition above about 36%;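 note: 0% = enzyme with DMSO and 100% = wells lacking enzyme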
SIAE primary: human SIAE inhibitors, primary screen, biochemical, fluorescence polarization, FP-Rh probe, 1536-well HTS | SIAE FP-Rh probe binding | AID 1053197, 2014 | inhibition, % at 9.66 µM | Sialate O-acetylesterase (Homo sapiens), Q9HAT2 | 370,000 tested, 0.69% active;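 active = inhibition above a cutoff: mean of compounds within the control limits plus 3 SD of those, cut at about 17% in these data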;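 note: 0% = plate median of compound wells and 100% = probe without SIAE protein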
LEDGF integ inh: blockers of LEDGF/p75-dependent integrase strand transfer – biochemical, TR-FRET, high throughput, primary screen; HIV-1 integrase (with human LEDGF/p75); AID 743269, 2014; TR-FRET IN-LEDGF/p75 DNA integration, Eu/Cy5; inhibition, % at 3.7 µM; 370,000 tested, 0.64% active;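 active = inhibition above the screen-wide mean plus 3 SD, cut at about 13% in these data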;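 note: signal is the Cy5 over europium emission ratio at 671 and 618 nm; 0% = plate median of compound wells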
mABHD4 FP: ABHD4 inhibitors, primary screen, biochemical, fluorescence polarization, mouse; inhibition, % at 8.92 µM; AID 720543, 2013; (Lyso)-N-acylphosphatidylethanolamine lipase (Mus musculus), Q8VD66; purified mABHD4, FP-Rh probe fluorescence polarization; 370,000 tested, 0.54% active;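 active = inhibition exceeding the mean over every tested compound plus 3 SD, cut at about 30% in these data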;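 note: 0% = plate median of compound wells and 100% = S159A mutant with DMSO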
Target sequence (Q8VD66 whole entry, looked up): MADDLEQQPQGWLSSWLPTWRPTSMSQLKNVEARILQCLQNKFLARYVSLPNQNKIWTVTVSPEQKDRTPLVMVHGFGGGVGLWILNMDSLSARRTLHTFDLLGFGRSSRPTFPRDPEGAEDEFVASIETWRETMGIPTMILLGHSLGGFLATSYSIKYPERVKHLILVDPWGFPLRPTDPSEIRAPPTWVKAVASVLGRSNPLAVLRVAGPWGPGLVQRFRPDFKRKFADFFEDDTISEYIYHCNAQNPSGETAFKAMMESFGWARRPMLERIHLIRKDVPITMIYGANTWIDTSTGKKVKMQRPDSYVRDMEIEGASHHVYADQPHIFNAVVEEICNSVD
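system = mouse ABHD4 enzyme, wild type | medium = HEPES pH 7.0, NaCl, Pluronic buffer | also added = FP-Rh probe | incubation = Enzyme–compound pre-incubation 45 min, then probe 60 min, both 25 °C | technique = fluorescence polarization, excitation 525 nm, emission 598 nm, BODIPY TMR filters | controls = S159A mutant high control, sample median low control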
TDP2 inh: human TDP2 enzyme inhibitors, primary screen, biochemical, epi absorbance, recombinant enzyme; Tyrosyl-DNA phosphodiesterase 2 (Homo sapiens), O95551; T5PNP hydrolysis, p-nitrophenol absorbance 415 nm; inhibition, % at 12.8 µM; 370,000 tested, 0.34% active; AID 720702, 2013;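 active = inhibition above the mean of all tested compounds plus 3 SD, set per campaign, cut at about 25% in these data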;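 note: 0% = DMSO with enzyme and 100% = buffer with substrate but no TDP2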
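System – recombinant human TDP2 · Quantity – TDP2 enzyme at 120 nM final · Doses – single concentration, 12.8 µM nominal, with 1% DMSO · Incubation – 2 h at 37 °C · Measured by – epi absorbance of p-nitrophenol freed from T5PNP by hydrolysis · Read-out – % inhibition relative to enzyme-containing and enzyme-free wells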
TCR CD3 inh: inhibitors of human TCR-CD3 interaction, primary screen, biochemical, fluorescence, TAMRA-labeled TCR probe. T-cell receptor (TCR). inhibition, % at 9.4 µM. 360,000 tested, 0.37% active. AID 651800, 2012; in the data active = inhibition above about 19%;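 note: recombinant mutant TCR 2C K166C tagged with TAMRA read by polarization; 0% = receptor in buffer alone and 100% = receptor with positive control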
mABHD4 conf: ABHD4 inhibitors, retest, confirmation, biochemical, fluorescence polarization, mouse | purified mABHD4, FP-Rh probe fluorescence polarization | shares compounds with mABHD4 FP | 1,800 tested, 55% active | inhibition, % at 8.92 µM | AID 720658, 2013;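 active = mean inhibition across replicates above the hit cutoff set in the primary screen, cut at about 30% in these data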;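 note: 0% = wild-type ABHD4 with DMSO and 100% = catalytically dead S159A mutant with DMSO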
Numbers without * were called inactive; · = not tested or not shown. Compounds with a hit are over-represented: about 2.2% of the library has one in this group of screens.

SMILES | HTRA1 inhibitor | SIAE primary | LEDGF integ inh | mABHD4 FP | TDP2 inh | TCR CD3 inh | mABHD4 conf
CC(C)C[C@H](NC1(C(=O)NC2CCCCC2)CCOCC1)C(=O)NCC(c1ccccc1)c1ccccc1 | · | -4 | -7 | 9 | 3 | · | ·
Nc1[nH]c(C(=O)c2ccccc2)c(-c2cccc(C(F)(F)F)c2)c1C(=O)NCCc1c[nH]c2ccccc12 | · | 13 | 1 | 31* | -1 | -2 | 3
c1ccc(-c2nc(-c3ccccn3)nc(-c3ccccn3)n2)nc1 | 2 | -1 | 0 | 35* | 3 | 1 | 47*
CCOC(=O)c1c(C)n2c3c(cc(C)cc13)CCC2 | -4 | 2 | 1 | 31* | -1 | -1 | -4
CCCC(C(=O)NCC1CCCO1)N(C(=O)CNS(=O)(=O)c1ccccc1)c1ccc(F)cc1 (configuration not stated) | 7 | -2 | -3 | 1 | 10 | -3 | ·
Cc1cc(N/N=C/c2c[nH]c3ccccc23)c2ccccc2n1 | -4 | 14 | -4 | -2 | 8 | -2 | ·
CC(=O)Oc1cccc2c1C(=O)c1c(OC(C)=O)cc(C(=O)O)cc1C2=O | 2 | 4 | -1 | 48* | 3 | -4 | 18
COc1ccc(N2CCN(C(=O)Cn3cncn3)CC2)cc1 | 1 | 6 | 1 | 37* | 6 | 11 | 3
Cc1cc(C)c(S(=O)(=O)/N=C2\C=C(NS(=O)(=O)c3ccccc3)C(=O)c3ccccc32)c(C)c1 | 13 | 9 | -1 | 45* | -8 | -10 | 42*
CCOc1ccc(Cc2nnc(SCC(=O)Nc3ccc(C(C)=O)cc3)[nH]c2=O)cc1 | -12 | -14 | 5 | -11 | 4 | 0 | ·
O=c1cc(-c2ccc(O)cc2)oc2cc(O)cc(O)c12 | -9 | -7 | -4 | -25 | 0 | 2 | ·
Nc1[nH]c(C(=O)c2ccccc2)c(-c2ccc(Cl)c(F)c2)c1C(=O)NCCc1c[nH]c2ccccc12 | · | 16 | -9 | 40* | 5 | 1 | 43*
O=C(O)CCCCCNC(=O)c1ccc(C(=O)NCCCCCC(=O)O)cc1 | 9 | -3 | 2 | 63* | -11 | -3 | 3
Cc1cccc(Nc2nc(N)c([N+](=O)[O-])c(NCCO)n2)c1 | -10 | -4 | -4 | 2 | -7 | -9 | ·
Cc1ccc2nc(-c3cccc(Cl)c3)c(Cc3ccccc3C(F)(F)F)n2c1 | · | -4 | 1 | 3 | 4 | -1 | ·
COc1ccc(-c2c(C)c3ccc(O)cc3oc2=O)cc1OC | -2 | -2 | 1 | -9 | -2 | 9 | ·
Cc1cc(N2CCN(C(=O)Oc3ccc(C(F)(F)F)cc3)CC2)c2ccccc2n1 | · | 0 | 1 | 53* | -8 | · | 23
O=C(NCc1ccco1)C1CCCN(S(=O)(=O)c2ccc([N+](=O)[O-])cc2)C1 (configuration not stated) | · | -6 | 1 | -2 | -3 | · | ·
Oc1cccc(/C=N/N2CCCCC2)c1O | 17 | 10 | 11 | 20 | 5 | 5 | ·
Cc1cccc(Cc2c(C)nc3c(C(=O)N4CCN(Cc5ccc6c(c5)OCO6)CC4)cnn3c2C)c1 | -7 | -2 | -2 | 36* | -10 | 4 | 38*
CC(COc1cc(F)cc(C#N)c1)CN1CCC(C(O)(c2ccccc2)c2ccccc2)CC1 (configuration not stated) | · | -3 | 5 | 6 | -12 | · | ·
O=[N+]([O-])c1ccccc1N=Nc1ccc(O)cc1O | · | 12 | -4 | 32* | 8 | -6 | 54*
CC1OC(CC(=O)O)CC2=C1C(=O)c1c(O)cccc1C2=O (configuration not stated) | 19 | 6 | 40* | 40* | 34* | -5 | 44*
